# Measured values from different studies.
# Each line is one published result; the experiments were not run side by side.
# Target: Serine/threonine-protein kinase 32C (STK32C, Homo sapiens, UniProt Q86UX6)
SMILES,test,conditions,remaining binding
COc1ccnn2ncc(-c3ccnc(N(C)C)n3)c12,binding,1 µM,80%
C=CC(=O)N1CCC(C(=O)NCC(=O)N2CCN(c3nc(-c4cnc(N)nc4C(F)F)nc(N4CCOCC4)n3)CC2)CC1,"binding, competition with immobilised ligand",1 µM,99%
O=C(Nc1c[nH]nc1C(=O)NC1CCNCC1)c1cc(F)cc(F)c1,"binding, competition with immobilised ligand",1 µM,97%
O=C(N[C@H]1CCCCC/C=C\C2C[C@@]2(C(=O)O)NC(=O)[C@@H]2C[C@@H](Oc3ccncc3)CN2C1=O)OC1CCCC1 (some centres unmarked),"binding, competition with immobilised ligand",1 µM,100%
O=C(c1ccc(Nc2ncc(Cl)c(-c3cc4ccccc4s3)n2)cc1)N1CCC(N2CCCC2)CC1,"binding, competition with immobilised ligand",1 µM,100%
C[C@@H]1CCN(c2nccc(-c3cnn4ncccc34)n2)C1,binding,1 µM,83%
Cc1c[nH]c2nccc(Oc3c(F)cc(Nc4cc(Cl)nc(N)n4)cc3F)c12,"cell-free assay, competition with immobilised ligand",0.1 µM,93%
Cc1cnc(Nc2ccc(C(=O)N3CCC(N4CCCC4)CC3)cc2)nc1-c1cc2ccccc2s1,"binding, competition with immobilised ligand",1 µM,100%
CN(c1nccc(-c2cnn3ncccc23)n1)C1CC1,binding,1 µM,70%
Nc1ncc2c(n1)-c1c([nH]c3ccc(C#CC4CC4)cc13)CCCC2,"binding, competition with immobilised ligand",1 µM,100%
CNC(=O)Nc1ccc2c(c1)[C@@]1(CC2)OC(=O)N(CC(=O)N(Cc2ccc(F)cc2)[C@@H](C)C(F)(F)F)C1=O,"cell-free assay, competition with immobilised ligand",1 µM,100%
COc1ncc2cc3ccccc3nc2c1C#N,"cell-free assay, competition with immobilised ligand",5 µM,100%
CNC(=O)[C@@H]1CC[C@@H](n2c(-c3ccc4cnccc4c3)nc3ccc(C(=O)NCc4cccc(C(N)=O)c4)cc32)C1,"binding, competition with immobilised ligand",1 µM,93%
O=C(NCc1ncc(C(F)(F)F)cc1Cl)c1ccc2c(c1)C1(CCS(=O)(=O)CC1)[C@@H](C1CC1)N2S(=O)(=O)c1ccc(F)cc1,"cell-free assay, competition with immobilised ligand",1 µM,100%
CN(C)c1nccc(-c2cnn3ncccc23)n1,binding,1 µM,100%
C[C@@H]1CN(c2cc(-c3nn(C)c4ccc(OC5(C)CC5)cc34)ncn2)C[C@H](C)O1,"cell-free assay, competition with immobilised ligand",1 µM,100%
CN(C)c1nccc(-c2cnc3ncccn23)n1,binding,1 µM,100%
